Laboratory results published in ChEMBL document CHEMBL2040734, “Benzothiazoles: search for anticancer agents” (2012).

Experiments:
Assay type in all cases: functional
DU-145 = experiment: Cytotoxicity against human DU145 cells assessed as cell growth at 0.1 uM after 48 hrs by sulforhodamine B assay; conditions: DU-145, 48 h, read-out: Activity
In short: (§1)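 NCI-60 five-dose screen. Cells were grown in RPMI 1640 with 5% FBS and 2 mM L-glutamine and preincubated 24 h. Compound (DMSO stock) was tested at 0.01, 0.1, 1, 10 and 100 µM for 48 h at 37 °C. Cells were fixed in situ with cold TCA (final 10%) and stained with 0.4% SRB. A515 was read, and percent growth was calculated against time-zero and control plates.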

SF-539 = experiment: Cytotoxicity against human SF539 cells assessed as cell growth at 10 uM after 48 hrs by sulforhodamine B assay; conditions: SF-539, 48 h, read-out: Activity
ACHN = experiment: Cytotoxicity against human ACHN cells assessed as cell growth at 10 uM after 48 hrs by sulforhodamine B assay; conditions: read-out: Activity; in short: as §1
MDA-MB-468 = experiment: Cytotoxicity against human MDA-MB-468 cells assessed as cell growth at 100 uM after 48 hrs by sulforhodamine B assay; conditions: MDA-MB-468, 48 h, read-out: Activity
OVCAR-3 [1] = experiment: Cytotoxicity against human OVCAR3 cells assessed as cell growth at 0.01 uM after 48 hrs by sulforhodamine B assay; conditions: OVCAR-3, 48 h, read-out: Activity
RXF 393 = experiment: Cytotoxicity against human RXF393 cells assessed as cell growth at 100 uM after 48 hrs by sulforhodamine B assay; conditions: RXF 393, 48 h, read-out: Activity
CAKI-1 = experiment: Cytotoxicity against human Caki1 cells assessed as cell growth at 100 uM after 48 hrs by sulforhodamine B assay; conditions: CAKI-1, 48 h, read-out: Activity; in short: as §1
OVCAR-8 = experiment: Cytotoxicity against human OVCAR8 cells assessed as cell growth at 1 uM after 48 hrs by sulforhodamine B assay; conditions: OVCAR-8, 48 h, read-out: Activity
SF-295 = experiment: Cytotoxicity against human SF295 cells assessed as cell growth at 10 uM after 48 hrs by sulforhodamine B assay; conditions: SF-295, 48 h, read-out: Activity
MCF7 = experiment: Cytotoxicity against human MCF7 cells assessed as cell growth at 1 uM after 48 hrs by sulforhodamine B assay; conditions: MCF7, 48 h, read-out: Activity
T47D = experiment: Cytotoxicity against human T47D cells assessed as cell growth at 0.01 uM after 48 hrs by sulforhodamine B assay; conditions: read-out: Activity
TK-10 = experiment: Cytotoxicity against human TK10 cells assessed as cell growth at 100 uM after 48 hrs by sulforhodamine B assay; conditions: TK-10, 48 h, read-out: Activity
PC-3 = experiment: Cytotoxicity against human PC3 cells assessed as cell growth at 10 '-5 M after 48 hrs by sulforhodamine B assay; conditions: PC-3, 48 h, read-out: Activity
SW-620 = experiment: Cytotoxicity against human SW620 cells assessed as cell growth at 0.01 uM after 48 hrs by sulforhodamine B assay; conditions: SW-620, 48 h, read-out: Activity
OVCAR-3 [2] = experiment: Cytotoxicity against human OVCAR3 cells assessed as cell growth at 0.1 uM after 48 hrs by sulforhodamine B assay; conditions: OVCAR-3, 48 h, read-out: Activity
HOP-62 = experiment: Cytotoxicity against human HOP62 cells assessed as cell growth at 1 uM after 48 hrs by sulforhodamine B assay; conditions: HOP-62, 48 h, read-out: Activity
In short: (§2)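 Five-dose NCI panel run at 0.01, 0.1, 1, 10 and 100 µM. Cells were in RPMI 1640 with 5% FBS and 2 mM L-glutamine, seeded at 5000–40,000 cells/well and pre-incubated 24 h. Drug was diluted from a DMSO stock into medium with 50 µg/ml gentamicin. Exposure was 48 h at 37 °C, 5% CO2. Cells were fixed with cold TCA and stained with 0.4% SRB, read at 515 nm. Percent growth came from time-zero, control and test absorbances.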

IGROV-1 = experiment: Cytotoxicity against human IGROV1 cells assessed as cell growth at 10 uM after 48 hrs by sulforhodamine B assay; conditions: IGROV-1, 48 h, read-out: Activity
UACC-62 [3] = experiment: Cytotoxicity against human UACC62 cells assessed as cell growth at 1 uM after 48 hrs by sulforhodamine B assay; conditions: UACC-62, 48 h, read-out: Activity
UACC-257 [4] = experiment: Growth inhibition of human UACC257 cells after 48 hrs by sulforhodamine B assay; conditions: UACC-257, 48 h; for CC50: read-out: LC50 (the source's name)
In short: (§3)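 Adherent NCI-60 lines were grown in RPMI 1640 with 5% FBS and 2 mM L-glutamine, plated at 5000–40,000 cells/well and preincubated 24 h. They were then exposed to five concentrations (0.01–100 µM, from a DMSO stock) for 48 h at 37 °C, 5% CO2. Cells were fixed with cold TCA (10% final, 60 min, 4 °C) and stained with 0.4% SRB. Dye was solubilized in 10 mM Tris base and A515 read. GI50 was derived from time-zero, control and treated absorbances.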

UO-31 [5] = experiment: Cytotoxicity against human UO31 cells assessed as cell growth at 0.01 uM after 48 hrs by sulforhodamine B assay; conditions: UO-31, 48 h, read-out: Activity
UO-31 [6] = experiment: Growth inhibition of human UO31 cells after 48 hrs by sulforhodamine B assay; conditions: UO-31, 48 h; for CC50: read-out: LC50 (the source's name); in short: as §3
NCI-H460 = experiment: Growth inhibition of human NCI-H460 cells after 48 hrs by sulforhodamine B assay; conditions: NCI-H460, 48 h; in short: as §3
BT-549 = experiment: Cytotoxicity against human BT549 cells assessed as cell growth at 0.1 uM after 48 hrs by sulforhodamine B assay; conditions: BT-549, 48 h, read-out: Activity; in short: as §1
HCT-15 = experiment: Cytotoxicity against human HCT15 cells assessed as cell growth at 0.01 uM after 48 hrs by sulforhodamine B assay; conditions: HCT-15, 48 h, read-out: Activity; in short: as §2
UACC-257 [7] = experiment: Cytotoxicity against human UACC257 cells assessed as cell growth at 10 uM after 48 hrs by sulforhodamine B assay; conditions: UACC-257, 48 h, read-out: Activity
SNB-75 = experiment: Cytotoxicity against human SNB75 cells assessed as cell growth at 0.01 uM after 48 hrs by sulforhodamine B assay; conditions: SNB-75, 48 h, read-out: Activity
A549 = experiment: Growth inhibition of human A549 cells after 48 hrs by sulforhodamine B assay; conditions: A549, 48 h
In short: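 Cells were in RPMI 1640 with 5% FBS and pre-incubated 24 h. Read-out was TCA fixation, SRB staining and absorbance at 515 nm. GI50 was the concentration where [(Ti−Tz)/(C−Tz)]×100 = 50, taken from log concentration vs % growth curves. It is given as ">" the top concentration when not reached.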

UACC-257 [8] = experiment: Cytotoxicity against human UACC257 cells assessed as cell growth at 100 uM after 48 hrs by sulforhodamine B assay; conditions: UACC-257, 48 h, read-out: Activity
UACC-62 [9] = experiment: Cytotoxicity against human UACC62 cells assessed as cell growth at 0.01 uM after 48 hrs by sulforhodamine B assay; conditions: UACC-62, 48 h, read-out: Activity

| SMILES | growth at 0.1 µM (DU-145) [%] | growth at 10 µM (SF-539) [%] | growth at 10 µM (ACHN) [%] | growth at 100 µM (MDA-MB-468) [%] | growth at 0.01 µM (OVCAR-3 [1]) [%] | growth at 100 µM (RXF 393) [%] | growth at 100 µM (CAKI-1) [%] | growth at 1 µM (OVCAR-8) [%] | growth at 10 µM (SF-295) [%] | growth at 1 µM (MCF7) [%] | growth at 0.01 µM (T47D) [%] | growth at 100 µM (TK-10) [%] | growth at 10 µM (PC-3) [%] | growth at 0.01 µM (SW-620) [%] | growth at 0.1 µM (OVCAR-3 [2]) [%] | growth at 1 µM (HOP-62) [%] | growth at 10 µM (IGROV-1) [%] | growth at 1 µM (UACC-62 [3]) [%] | GI50 (UACC-257 [4]) [µM] | TGI (UACC-257 [4]) [µM] | further results |
| --- | --- | --- | --- | --- | --- | --- | --- | --- | --- | --- | --- | --- | --- | --- | --- | --- | --- | --- | --- | --- | --- |
| Cc1ccc2nc(Nc3c(C)cccc3C)sc2c1 | 102 | 57 | 59 | 27 | 101 | 24 | 42 | 89 | 15 | 53 | 94 | 72 | 40.4 | 97 | 108 | 66 | 42 | 52 | > 100 | > 100 | CC50 (UACC-257 [4]): > 100 µM; growth at 0.01 µM (UO-31 [5]): 90%; TGI (UO-31 [6]): > 100 µM; CC50 (UO-31 [6]): > 100 µM; LC50 (concentration killing 50% of cells) (NCI-H460): > 100 µM; TGI (NCI-H460): > 100 µM; growth at 0.1 µM (BT-549): 99%; growth at 0.01 µM (HCT-15): 95%; growth at 10 µM (UACC-257 [7]): 70%; growth at 0.01 µM (SNB-75): 80%; LC50 (concentration killing 50% of cells) (A549): > 100 µM; TGI (A549): > 100 µM; growth at 100 µM (UACC-257 [8]): 73%; growth at 0.01 µM (UACC-62 [9]): 92% |
| Clc1cccc(Cl)c1Nc1nc2cccc(Cl)c2s1 | 102 | -81 | -99 | -59 | 98 | -40 | -75 | 58 | -87 | 46 | 95 | -67 | 4.1 | 97 | 97 | 67 | -55 | 51 | 1.35 | 3.1 | CC50 (UACC-257 [4]): 7.09 µM; growth at 0.01 µM (UO-31 [5]): 88%; GI50 (UO-31 [6]): 0.161 µM; TGI (UO-31 [6]): 1.67 µM; CC50 (UO-31 [6]): 4.44 µM; GI50 (NCI-H460): 1.32 µM; TGI (NCI-H460): 2.97 µM; growth at 0.1 µM (BT-549): 101%; growth at 0.01 µM (HCT-15): 93%; growth at 10 µM (UACC-257 [7]): -71%; growth at 0.01 µM (SNB-75): 82%; GI50 (A549): 1.11 µM; LC50 (concentration killing 50% of cells) (A549): 7.47 µM; TGI (A549): 2.87 µM; growth at 100 µM (UACC-257 [8]): -67%; growth at 0.01 µM (UACC-62 [9]): 94% |
